# In PubChem BioAssay AID602285 (Broad Institute, 2012):
# Calls of active or inactive are those of the source.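 The calls were made as follows: active = AC50 at or below twice the top valid dose for that sample, with falling signal; inconclusive = flat curve with inhibition of 30 to 70%, or poor fit; inactive = activity in the wrong direction, plus the rest.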
# Target: Scavenger receptor class B member 1 (Mus musculus) (UniProt Q61009)
# Assay: inhibitors of HDL uptake via mouse SR-BI, dose response, ldlA[mSR-BI] CHO cells, fluorescence plate reader, dry powder, set 8 (AID 602285)
# Conditions: DiI-HDL uptake fluorescence, 3 h
# In short: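 Material: CHO ldlA cells overexpressing mouse SR-BI; detection: bottom-read DiI fluorescence after PBS washes, excitation 550 nm, emission 595 nm; schedule: 3 h uptake at 37 °C; controls: DMSO as neutral control, BLT-1 as inhibitor control; medium: Ham's F12, fatty acid-free BSA, HEPES pH 7.4; compound: pin-transferred compounds, dose series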
# Scavenger receptor class B member 1 (Mus musculus), sequence (Q61009 whole entry, looked up): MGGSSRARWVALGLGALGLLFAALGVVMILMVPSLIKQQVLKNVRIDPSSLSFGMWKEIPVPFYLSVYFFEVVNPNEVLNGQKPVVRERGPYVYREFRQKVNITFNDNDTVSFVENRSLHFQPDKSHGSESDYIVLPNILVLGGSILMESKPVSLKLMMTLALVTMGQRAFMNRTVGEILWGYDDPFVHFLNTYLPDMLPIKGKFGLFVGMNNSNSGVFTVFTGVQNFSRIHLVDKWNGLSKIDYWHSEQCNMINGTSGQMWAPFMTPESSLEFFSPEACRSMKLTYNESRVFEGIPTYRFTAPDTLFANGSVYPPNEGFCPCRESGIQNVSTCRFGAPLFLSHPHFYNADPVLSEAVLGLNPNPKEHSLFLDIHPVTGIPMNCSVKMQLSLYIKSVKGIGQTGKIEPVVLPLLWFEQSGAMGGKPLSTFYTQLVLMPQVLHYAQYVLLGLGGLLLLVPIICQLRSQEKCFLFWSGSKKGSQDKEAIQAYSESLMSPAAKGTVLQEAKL
Structure (SMILES),AC50,also measured
Cc1ccc(S(=O)(=O)Nc2ccc3c(c2)C(=O)N([C@H](C)CO)C[C@@H](C)[C@H](CN(C)S(=O)(=O)c2ccc(Cl)cc2)O3)cc1,–,"activity change, negative = inhibition (at 35 µM (top of the series)): inactive"
C[C@@H]1CN([C@H](C)CO)C(=O)c2cc(NC(=O)Cc3cn(C)c4ccccc34)ccc2O[C@H]1CN(C)Cc1ccncc1,1300 nM,–
Cc1noc(C)c1NC(=O)N(C)C[C@H]1Oc2cc(C#CCC3CCCC3)ccc2S(=O)(=O)N([C@H](C)CO)C[C@@H]1C,94 nM,–
C[C@@H]1CN([C@H](C)CO)C(=O)Cc2cc(NC(=O)Cc3cn(C)c4ccccc34)ccc2O[C@H]1CN(C)S(=O)(=O)c1ccc(F)cc1,33200 nM,–
CNC[C@@H]1OCCCC[C@@H](C)Oc2ccc(NS(=O)(=O)c3ccc(Cl)cc3)cc2C(=O)N([C@H](C)CO)C[C@H]1C,–,"activity change, negative = inhibition (at 35 µM (top of the series)): inactive"
COCC(=O)N1CCc2cc(-c3csc(NC(=O)c4cc(OC)cc(OC)c4)n3)ccc21,< 15 nM,–
C[C@H](CO)N1C[C@H](C)[C@@H](CN(C)S(=O)(=O)c2ccc(Cl)cc2)Oc2ccc(NC(=O)Cc3cn(C)c4ccccc34)cc2C1=O,8910 nM,–
C[C@H](CO)N1C[C@H](C)[C@H](CN(C)CC2CCCCC2)Oc2c(NS(=O)(=O)c3cn(C)cn3)cccc2C1=O,> 70000 nM (inactive),–
C[C@@H]1CN([C@@H](C)CO)C(=O)Cc2cc(NS(C)(=O)=O)ccc2O[C@@H]1CN(C)Cc1ccc(C(F)(F)F)cc1,22300 nM,–
C[C@@H]1CN([C@H](C)CO)C(=O)c2cc(NC(=O)Cc3cn(C)c4ccccc34)ccc2O[C@H]1CN(C)C(=O)Nc1ccccc1,4920 nM,–
C[C@@H]1CN([C@@H](C)CO)C(=O)c2cc(NC(=O)NC3CCCCC3)ccc2O[C@H]1CN(C)Cc1ccncc1,10700 nM,–
C[C@@H]1CN([C@H](C)CO)C(=O)c2cc(NS(=O)(=O)c3ccc(Cl)cc3)ccc2O[C@H]1CN(C)S(=O)(=O)c1ccc(Cl)cc1,–,"activity change, negative = inhibition (at 35 µM (top of the series)): inactive"
C[C@@H]1CN([C@@H](C)CO)C(=O)Cc2cc(NS(=O)(=O)c3cn(C)cn3)ccc2O[C@H]1CN(C)Cc1ccc(Cl)c(Cl)c1,–,"activity change, negative = inhibition (at 35 µM (top of the series)): inactive"
C[C@H](C(=O)NC1CCCC1)N(C(=O)Cn1nnc(-c2ccc3c(c2)OCO3)n1)C1CCCCC1,37.4 nM,–
C[C@@H]1CN([C@H](C)CO)C(=O)c2cc(NC(=O)Cc3cn(C)c4ccccc34)ccc2O[C@H]1CN(C)Cc1ccc(C(=O)O)cc1,11800 nM,–
C[C@@H]1CN([C@H](C)CN)C(=O)c2cc(NC(=O)Cc3cn(C)c4ccccc34)ccc2O[C@H]1CN(C)S(=O)(=O)c1ccc(Cl)cc1,–,"activity change, negative = inhibition (at 11 µM (top of the series)): inactive"
C[C@@H]1CN([C@H](C)CO)S(=O)(=O)c2ccc(C3=CCCCC3)cc2O[C@@H]1CN(C)C(=O)Nc1ccc2c(c1)OCO2,–,"activity change, negative = inhibition (at 35 µM (top of the series)): inactive"
C[C@@H]1CN([C@H](C)CO)C(=O)c2cc(NC(=O)c3ccncc3)ccc2O[C@H]1CN(C)S(=O)(=O)c1ccc(Cl)cc1,593 nM,–
C[C@@H]1CN([C@@H](C)CO)C(=O)Cc2cc(N(C)C)ccc2O[C@@H]1CN(C)Cc1ccc(C(=O)O)cc1,34400 nM,–
C[C@@H]1CN([C@H](C)CO)C(=O)c2cc(NC(=O)CCCCCC(=O)Nc3ccccc3N)ccc2O[C@H]1CN(C)S(=O)(=O)c1ccc(Cl)cc1,563 nM,–
C[C@@H]1CN([C@H](C)CO)C(=O)c2cc(NC(=O)Nc3ccc4c(c3)OCO4)ccc2O[C@H]1CN(C)S(=O)(=O)c1ccc(Cl)cc1,856 nM,–

Structure (SMILES),AC50,also measured
COc1ccc(NC(=O)N(C)C[C@@H]2Oc3ccc(NC(=O)Cc4cn(C)c5ccccc45)cc3C(=O)N([C@H](C)CO)C[C@H]2C)cc1,1750 nM,–
C[C@@H]1CN([C@H](C)CO)C(=O)c2cc(NC(=O)Nc3ccc(C(F)(F)F)cc3)ccc2O[C@H]1CN(C)S(=O)(=O)c1ccc(Cl)cc1,–,"activity change, negative = inhibition (at 35 µM (top of the series)): inactive"
COc1ccc(NC(=O)Nc2ccc3c(c2)C(=O)N([C@H](C)CO)C[C@@H](C)[C@H](CN(C)S(=O)(=O)c2ccc(Cl)cc2)O3)cc1,304 nM,–
CC(C)NC(=O)Nc1cccc2c1O[C@@H](CN(C)Cc1ccc(C(F)(F)F)cc1)[C@@H](C)CN([C@@H](C)CO)C2=O,–,"activity change, negative = inhibition (at 35 µM (top of the series)): inactive"
C[C@@H]1CN([C@H](C)CO)C(=O)c2cc(NC(=O)Cc3cn(C)c4ccccc34)ccc2O[C@H]1CN(C)Cc1ccc2c(c1)OCO2,865 nM,–
C[C@@H]1CN([C@H](C)CO)C(=O)c2cc(NC(=O)Cc3cn(C)c4ccccc34)ccc2O[C@H]1CN(C)C,17900 nM,–
C[C@@H]1CN([C@@H](C)CO)C(=O)Cc2cc(NS(=O)(=O)c3cn(C)cn3)ccc2O[C@@H]1CN(C)Cc1ccc(Cl)c(Cl)c1,–,"activity change, negative = inhibition (at 35 µM (top of the series)): inactive"
CO[C@H]1CN(C)C(=O)c2cc(NC(=O)c3ccccc3F)ccc2OC[C@@H](C)N(C(C)=O)C[C@@H]1C,> 70000 nM (inactive),–
COc1ccc(-c2nnn(CC(=O)N(C3CCCCC3)C(C)C(=O)NC3CCCCC3)n2)cc1OC (configuration not stated),200 nM,–
C[C@@H]1CN([C@H](C)CO)C(=O)c2cc(NC(=O)Cc3cn(C)c4ccccc34)ccc2O[C@H]1CN(C)Cc1ccc(-c2ccccc2)cc1,–,"activity change, negative = inhibition (at 35 µM (top of the series)): inactive"
C[C@@H]1CN([C@H](C)CO)C(=O)c2cc(NC(=O)Cc3cn(C)c4ccccc34)ccc2O[C@H]1CN(C)C(=O)NC1CCCCC1,9180 nM,–
C[C@@H]1CN([C@H](C)CO)C(=O)c2cc(NC(=O)CCCN(C)C)ccc2O[C@H]1CN(C)S(=O)(=O)c1ccc(Cl)cc1,> 70000 nM (inactive),–
C[C@@H]1CN([C@H](C)CO)C(=O)c2cc(NS(C)(=O)=O)ccc2O[C@H]1CN(C)S(=O)(=O)c1ccc(Cl)cc1,1640 nM,–
Cc1noc(C)c1NC(=O)N(C)C[C@@H]1Oc2ccc(NC(=O)Cc3cn(C)c4ccccc34)cc2C(=O)N([C@H](C)CO)C[C@H]1C,6970 nM,–
CO[C@@H]1CN(C)C(=O)c2ccc(NC(=O)C3CC3)cc2OC[C@@H](C)N(Cc2ccncc2)C[C@H]1C,–,"activity change, negative = inhibition (at 35 µM (top of the series)): inactive"
C[C@@H]1CN([C@H](C)CO)C(=O)c2cc(NC(=O)Nc3cccc4ccccc34)ccc2O[C@H]1CN(C)S(=O)(=O)c1ccc(Cl)cc1,165 nM,–
C[C@@H]1CN([C@H](C)CO)C(=O)c2cc(NC(=O)Cc3cn(C)c4ccccc34)ccc2O[C@H]1CN(C)C(=O)Nc1ccc(F)cc1,1560 nM,–
CO[C@H]1CN(C)C(=O)c2ccc(NC(=O)C3CCCC3)cc2OC[C@@H](C)N(C(=O)CC2CC2)C[C@@H]1C,–,"activity change, negative = inhibition (at 35 µM (top of the series)): inactive"
C[C@@H]1CN([C@H](C)CN(C)C)C(=O)c2cc(NC(=O)Cc3cn(C)c4ccccc34)ccc2O[C@H]1CN(C)S(=O)(=O)c1ccc(Cl)cc1,–,"activity change, negative = inhibition (at 35 µM (top of the series)): inactive"
C[C@@H]1CN([C@H](C)CO)C(=O)c2cc(NC(=O)CCC(F)(F)F)ccc2O[C@H]1CN(C)S(=O)(=O)c1ccc(Cl)cc1,258 nM,–
C[C@@H]1CN([C@H](C)CO)C(=O)c2cc(NC(=O)Nc3ccc(F)cc3)ccc2O[C@H]1CN(C)S(=O)(=O)c1ccc(Cl)cc1,70.8 nM,–

Structure (SMILES),AC50,also measured
CC(C)NC(=O)Nc1ccc2c(c1)C(=O)N([C@H](C)CO)C[C@@H](C)[C@H](CN(C)S(=O)(=O)c1ccc(Cl)cc1)O2,123 nM,–
C[C@@H]1CN([C@H](C)CO)C(=O)c2cc(NC(=O)Cc3cn(C)c4ccccc34)ccc2O[C@H]1CN(C)Cc1ccc(C(=O)Nc2ccccc2N)cc1,1720 nM,–
C[C@H](CO)N1C[C@H](C)[C@H](CN(C)S(=O)(=O)c2ccc(Cl)cc2)Oc2ccc(NC(=O)Cc3cn(C)c4ccccc34)cc2C1=O,–,"activity change, negative = inhibition (at 35 µM (top of the series)): inactive"
C[C@@H]1CN([C@H](C)CO)C(=O)c2cc(NC(=O)Cc3cn(C)c4ccccc34)ccc2O[C@H]1CN(C)Cc1ccc(Oc2ccccc2)cc1,–,"activity change, negative = inhibition (at 35 µM (top of the series)): inactive"
O=C(C[C@@H]1CC[C@@H](NC(=O)CC2CC2)[C@H](CO)O1)NCc1ccc(Cl)cc1,> 70000 nM (inactive),–
C[C@@H]1CN([C@H](C)CO)C(=O)c2cc(NC(=O)Cc3cn(C)c4ccccc34)ccc2O[C@H]1CN(C)S(=O)(=O)c1cccs1,2360 nM,–
CCCNC(=O)N(C)C[C@@H]1Oc2cc(-c3cncnc3)ccc2S(=O)(=O)N([C@@H](C)CO)C[C@@H]1C,–,"activity change, negative = inhibition (at 35 µM (top of the series)): inactive"
O=C(C[C@H]1CC[C@H](NC(=O)CC2CC2)[C@@H](CO)O1)NCc1ccc(Cl)cc1,> 70000 nM (inactive),–
Cc1noc(C)c1S(=O)(=O)N(C)C[C@H]1Oc2c(NC(=O)c3nc4ccccc4s3)cccc2C(=O)N([C@H](C)CO)C[C@H]1C,–,"activity change, negative = inhibition (at 35 µM (top of the series)): inactive"
C[C@H](CO)N1C[C@H](C)[C@H](CN(C)C)Oc2c(NS(C)(=O)=O)cccc2C1=O,> 70000 nM (inactive),–
C[C@@H]1CN([C@H](C)CO)C(=O)c2cc(NC(=O)CCN3CCOCC3)ccc2O[C@H]1CN(C)S(=O)(=O)c1ccc(Cl)cc1,4950 nM,–
C[C@@H]1CN([C@@H](C)CO)C(=O)Cc2cc(NC(=O)CCCN(C)C)ccc2O[C@H]1CN(C)Cc1ccncc1,> 70000 nM (inactive),–
COc1ccc(S(=O)(=O)Nc2ccc3c(c2)C(=O)N([C@H](C)CO)C[C@@H](C)[C@H](CN(C)S(=O)(=O)c2ccc(Cl)cc2)O3)cc1,2690 nM,–
Cc1ccc(S(=O)(=O)N(C)C[C@@H]2Oc3ccc(NC(=O)Cc4cn(C)c5ccccc45)cc3C(=O)N([C@H](C)CO)C[C@H]2C)cc1,210 nM,–
C[C@@H]1CN([C@H](C)CO)C(=O)c2cc(NC(=O)NC3CCCCC3)ccc2O[C@H]1CN(C)S(=O)(=O)c1ccc(Cl)cc1,354 nM,–
COc1ccc(CN(C)C[C@@H]2Oc3ccc(NC(=O)CCCN(C)C)cc3C(=O)N([C@H](C)CO)C[C@H]2C)cc1,> 70000 nM (inactive),–
C[C@@H]1CN([C@H](C)CO)C(=O)c2cc(NC(=O)Cc3cn(C)c4ccccc34)ccc2O[C@H]1CN(C)S(C)(=O)=O,9870 nM,–
C[C@@H]1CN([C@H](C)CO)C(=O)c2cc(N(C)C)ccc2O[C@H]1CN(C)S(=O)(=O)c1ccc(Cl)cc1,628 nM,–
COc1cc(OC)cc(C(=O)Nc2nc(-c3ccc4c(c3)CCN4C(=O)CN3CCOCC3)cs2)c1,< 15 nM,–
C[C@@H]1CN([C@H](C)CO)C(=O)c2cc(NS(=O)(=O)c3cn(C)cn3)ccc2O[C@H]1CN(C)S(=O)(=O)c1ccc(Cl)cc1,3390 nM,–
